Structures are written as SMILES.

What all share (type): functional
For test [1], the system named is SK-OV-3. The test can be described thus: Efficacy is growth inhibition activity at 10 uM concentration relative to the maximum activity observed for 4-HPR with SK-OV-3 cell line. A digest of the protocol:
(§1)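 Cells seeded at 1000 cells/well; next day retinoids added from DMSO stocks (DMSO ≤0.01% final; solvent-only controls) to final 1, 4, 7 and 10 μM, handled under subdued light. After 3 days, living cells quantitated by MTS/PMS reduction read at OD490 in linear range (0.1–0.6); triplicate wells averaged, percent growth inhibition calculated versus solvent controls.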

Test [2] concerns Caov-3 cell line. Briefly: Efficacy is growth inhibition activity at 10 uM concentration relative to the maximum activity observed for 4-HPR with Caov-3 cell line. A digest of the protocol:
as §1

The subject of test [3] is SK-OV-3. The test can be described thus: Potency of compound was determined from ability to inhibit the growth of ovarian carcinoma SK-OV-3 cell line. A digest of the protocol:
as §1

Test [4] relates to Caov-3 cell line. Briefly: Potency of compound was determined from ability to inhibit the growth of ovarian carcinoma cell line Caov-3. In short, it runs like this: as §1
Test [5] has as its system OVCAR-3. Briefly: Potency of compound was determined from ability to inhibit the growth of ovarian carcinoma OVCAR-3 cell line. In short, it runs like this: as §1
The test system of test [6] is OVCAR-3. The test can be described thus: Efficacy is growth inhibition activity at 10 uM concentration relative to the maximum activity observed for 4-HPR with OVCAR-3 cell line. A digest of the protocol: as §1

`CCOC(=O)c1ccc(NC(=O)Nc2ccc3c(c2)C(C)(C)CC(C)(C)S3)cc1`: the Efficacy is 71.8% with SK-OV-3 [1], 63.7% in the test on Caov-3 cell line [2] and 160.4% in the test on OVCAR-3 [6]. Further, the Potency in the test on SK-OV-3 [3] is 4.1 µM; with Caov-3 cell line [4] it was 7 µM; in the test on OVCAR-3 [5], 3.9 µM.
`Cc1cc2c(cc1/N=C(\S)Nc1ccc(S(N)(=O)=O)cc1)C(C)(C)CC(C)(C)S2`: the results for the Efficacy in the test with SK-OV-3 [1], in the test on Caov-3 cell line [2] and in the test with OVCAR-3 [6] were 67.7%, 30.3% and 90%, respectively. Besides, the Potency with SK-OV-3 [3] was 6.9 µM; with Caov-3 cell line [4], 0.9 µM; with OVCAR-3 [5] it was 4.4 µM.
Regarding `CCOC(=O)c1ccc(NC(=O)Nc2cc3c(cc2C)SC(C)(C)CC3(C)C)cc1`, the figures for the Efficacy in the test on SK-OV-3 [1], with Caov-3 cell line [2] and with OVCAR-3 [6] were 75.7%, 54.9% and 107%, respectively. Besides, the Potency with SK-OV-3 [3] was 7.2 µM; with Caov-3 cell line [4] it was 10.2 µM; with OVCAR-3 [5], 4.7 µM.
As for `CC1(C)CC(C)(C)c2cc(N/C(S)=N/c3ccc(S(N)(=O)=O)cc3)ccc2S1`, the Efficacy was found to be 50.5% with SK-OV-3 [1], 16.7% in the test on Caov-3 cell line [2] and 74.1% in the test with OVCAR-3 [6]. Further, the Potency was determined as 7.8 µM in the test with SK-OV-3 [3], 7 µM with Caov-3 cell line [4] and 4.4 µM in the test on OVCAR-3 [5].
Turning to `CCOC(=O)c1ccc(N/C(S)=N/c2ccc3c(c2)C(C)(C)CC(C)(C)S3)cc1`, the results for the Efficacy in the test on SK-OV-3 [1], in the test with Caov-3 cell line [2] and in the test on OVCAR-3 [6] were 64.9%, 38.1% and 133.8%, respectively. In addition, the Potency with SK-OV-3 [3] is 3.9 µM; with Caov-3 cell line [4], 4.6 µM; in the test with OVCAR-3 [5] it was 3.9 µM.
`CCOC(=O)c1ccc(N/C(S)=N/c2cc3c(cc2C)SC(C)(C)CC3(C)C)cc1`: the Efficacy in the test on SK-OV-3 [1] was 85.4%; in the test on Caov-3 cell line [2], 37.4%; in the test with OVCAR-3 [6], 114.4%. Further, the Potency was 4.4 µM in the test on SK-OV-3 [3], 4 µM in the test with Caov-3 cell line [4] and 4.4 µM in the test on OVCAR-3 [5].
For the molecule `Cc1cc([N+](=O)[O-])ccc1/N=C(\S)Nc1ccc2c(c1)C(C)(C)CC(C)(C)S2`, the figures for the Efficacy with SK-OV-3 [1], with Caov-3 cell line [2] and with OVCAR-3 [6] were 78.4%, 52.1% and 149.5%, respectively. Further, the Potency worked out at 3.9 µM with SK-OV-3 [3], 7.4 µM in the test on Caov-3 cell line [4] and 3.7 µM in the test with OVCAR-3 [5].
On to `CC1=C(/C=C/C(C)=C/C=C/C(C)=C/C(=O)Nc2ccc(O)cc2)C(C)(C)CCC1` [FENRETINIDE], for which the Efficacy in the test with SK-OV-3 [1], with Caov-3 cell line [2] and with OVCAR-3 [6] was 100% in each case. For the same molecule, the Potency stood at 8.2 µM in the test with SK-OV-3 [3], 3.7 µM with Caov-3 cell line [4] and 6.9 µM with OVCAR-3 [5].
Take `CC1(C)CC(C)(C)c2cc(NC(=S)Nc3ccc([N+](=O)[O-])cc3)ccc2S1` [SHETA-2]: the Efficacy is given as 69.1% in the test on SK-OV-3 [1], 89.2% with Caov-3 cell line [2] and 155.2% in the test with OVCAR-3 [6]. In addition, the Potency with SK-OV-3 [3] stood at 0.2 µM; with Caov-3 cell line [4], 3.7 µM; in the test with OVCAR-3 [5], 1 µM.
